This experiment addresses T1, 5-hydroxytryptamine receptor 1A (Rattus norvegicus, UniProt P19327).
T1 sequence (P19327 whole entry): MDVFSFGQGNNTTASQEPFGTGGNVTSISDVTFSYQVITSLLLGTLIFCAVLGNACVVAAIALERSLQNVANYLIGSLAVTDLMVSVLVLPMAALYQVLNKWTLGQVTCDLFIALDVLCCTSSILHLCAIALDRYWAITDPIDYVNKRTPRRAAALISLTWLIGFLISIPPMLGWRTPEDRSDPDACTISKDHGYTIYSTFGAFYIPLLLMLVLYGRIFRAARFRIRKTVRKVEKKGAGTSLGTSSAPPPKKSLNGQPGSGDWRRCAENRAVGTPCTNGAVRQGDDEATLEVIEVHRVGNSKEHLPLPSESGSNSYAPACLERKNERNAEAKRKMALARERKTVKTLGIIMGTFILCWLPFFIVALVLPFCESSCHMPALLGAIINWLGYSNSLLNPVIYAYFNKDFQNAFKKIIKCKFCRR
Kind of experiment: In vitro inhibition of [3H]8-OH-DPAT binding to 5-hydroxytryptamine 1A receptor in rat cerebral cortex membranes. The method in brief: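 Rat cerebral cortex membranes (about 1 mg protein) incubated 15 min at 37 °C with 0.6 nM [3H]-8-OH-DPAT in 50 mM Tris-HCl, pH 7.4, containing 10 nM clonidine and 30 nM prazosin. Nonspecific binding with 10 µM 5-HT. Compounds screened at 10^-6 M; curves run if displacement exceeded 55%. Filtration, scintillation counting, triplicates, 2-4 experiments; Ki by Cheng-Prusoff.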

`O=c1n(CN2CCN(c3cccc4ccccc34)CC2)c(O)c2n1CCC2` [2-(4-Naphthalen-1-yl-piperazin-1-ylmethyl)-tetrahydro-pyrrolo[1,2-c]imidazole-1,3-dione]: the Ki – broadly, the equilibrium dissociation constant of an inhibitor or competing ligand from its target – stood at 0.0104 µM.
